According to EPA's CvTdb concentration-time database:

What was measured:
Mouse [1] = assay: concentration in plasma after dosing; details: dosed: 2,4-Dichlorophenoxyacetic acid, 2.0 mg/kg, oral, Male, B6C3F1
Hamster = assay: concentration in plasma after dosing; details: dosed: 2,4-Dichlorophenoxyacetic acid, 8.0 mg/kg, iv, Male, Syrian Golden
Outline: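 Data points giving concentration or amount against time came from published in vivo toxicokinetic studies and from two structured collections. PubMed searching, classifier screening and manual review located the studies. Most points were digitised from plot screenshots using WebPlotDigitizer, the rest were copied from tables, and all keep their reported units.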

Rat [2] = assay: concentration in plasma after dosing; details: dosed: 2,4-Dichlorophenoxyacetic acid, 7.0 mg/kg, oral, Male, Sprague-Dawley
Mouse [3] = assay: concentration in plasma after dosing; details: 0.25 h; dosed: 2-Hydroxy-4-methoxybenzophenone; 250 mg/kg; oral; Male; B6C3F1
Rat [4] = assay: concentration in plasma after dosing; details: dosed: 2-Hydroxy-4-methoxybenzophenone, 100 mg/kg, oral, Male, F344
Rat [5] = assay: concentration in plasma after dosing; details: dosed: 2-Hydroxy-4-methoxybenzophenone, 500 mg/kg, oral, Female, F344
Rat [6] = assay: concentration in plasma after dosing; details: dosed: 2-Hydroxy-4-methoxybenzophenone, 100 mg/kg, oral, Female, F344
Rat [7] = assay: concentration in plasma after dosing; details: dosed: Methyleugenol, 37 mg/kg, iv, Female, F344
Rat [8] = assay: concentration in plasma after dosing; details: 20 min; dosed: Methyleugenol; 37 mg/kg; oral; Male; F344/N
Rat [9] = assay: concentration in plasma after dosing; details: dosed: Methyleugenol, 37 mg/kg, oral, Male, F344/N
Rat [10] = assay: concentration in plasma after dosing; details: dosed: Methyleugenol, 37 mg/kg, oral, Female, F344/N
Rat [11] = assay: concentration in liver after dosing; details: 24 h; dosed: Perfluorohexane-1-sulphonic acid – potassium salt; 16 mg/kg; oral; Female; F344
Rat [12] = assay: concentration in brain after dosing; details: 6 h; dosed: Perfluorohexane-1-sulphonic acid – potassium salt; 16 mg/kg; oral; Female; Harlan Sprague Dawley
Rat [13] = assay: concentration in brain after dosing; details: 3 h; dosed: Perfluorohexane-1-sulphonic acid – potassium salt; 16 mg/kg; oral; Female; Harlan Sprague Dawley
Rat [14] = assay: concentration in kidney after dosing; details: 96 h; dosed: Perfluorohexane-1-sulphonic acid – potassium salt; 16 mg/kg; oral; Female; Harlan Sprague Dawley
Rat [15] = assay: concentration in kidney after dosing; details: 24 h; dosed: Perfluorohexane-1-sulphonic acid – potassium salt; 16 mg/kg; oral; Female; F344
Rat [16] = assay: concentration in kidney after dosing; details: 6 h; dosed: Perfluorohexane-1-sulphonic acid – potassium salt; 16 mg/kg; oral; Female; F344
Rat [17] = assay: concentration in plasma after dosing; details: dosed: Perfluorohexane-1-sulphonic acid – potassium salt, 4 mg/kg, oral, Male, F344
Rat [18] = assay: concentration in liver after dosing; details: 12 h; dosed: Perfluorohexane-1-sulphonic acid – potassium salt; 16 mg/kg; oral; Female; F344
Rat [19] = assay: concentration in plasma after dosing; details: 0.5 h; dosed: Primidone; 80 mg/kg; oral; Female; F344
Rat [20] = assay: concentration in plasma after dosing; details: dosed: Pyridine, 25 mg/kg, oral, Male, F344
Rat [21] = assay: concentration in plasma after dosing; details: 5 min; dosed: Pyridine; 10 mg/kg; iv; Male; F344
Rat [22] = assay: concentration in plasma after dosing; details: 5 min; dosed: Pyridine; 10 mg/kg; iv; Male; F344; remark: listed apart in the source
Rat [23] = assay: concentration in plasma after dosing; details: dosed: Pyridine, 5 mg/kg, iv, Male, F344
Rat [24] = assay: concentration in brain after dosing; details: 2.5 h; dosed: 76231-76-0; 3.0 mg/kg; iv; Female; F344
Rat [25] = assay: concentration in plasma after dosing; details: 0.5 h; dosed: alpha-Thujone; 50 mg/kg; oral; Female; Harlan Sprague Dawley
Rat [26] = assay: concentration in brain after dosing; details: 10 min; dosed: alpha-Thujone; 25 mg/kg; oral; Male; Harlan Sprague Dawley
Rat [27] = assay: concentration in plasma after dosing; details: 6 h; dosed: alpha-Thujone; 50 mg/kg; oral; Female; Harlan Sprague Dawley
Rat [28] = assay: concentration in brain after dosing; details: 3 h; dosed: alpha-Thujone; 50 mg/kg; oral; Female; Harlan Sprague Dawley
Rat [29] = assay: concentration in plasma after dosing; details: 12 h; dosed: alpha-Thujone; 50 mg/kg; oral; Female; Harlan Sprague Dawley
Rat [30] = assay: concentration in plasma after dosing; details: 1.5 h; dosed: alpha-Thujone; 25 mg/kg; oral; Male; Harlan Sprague Dawley
Rat [31] = assay: concentration in plasma after dosing; details: 10 min; dosed: alpha-Thujone; 25 mg/kg; oral; Male; Harlan Sprague Dawley

O=C(O)COc1ccc(Cl)cc1Cl [2,4-Dichlorophenoxyacetic acid]
concentration in plasma [ng/mL]
Details | Hamster | Mouse [1] | Rat [2]
0.25 h | – | 3740 | 9530
0.5 h | – | 8570 | 10100
1.5 h | 327 | – | –
2 h | 159 | 2400 | 13900
2.5 min | 127000 | 2790 | 4360
3 h | – | 929 | 2020
4 h | – | – | 2030
5 h | – | – | 3730
5 min | 68500 | – | –
6 h | – | – | 776
10 min | 43200 | 4900 | 8480
20 min | 15900 | – | –
40 min | 2690 | – | –

O=C(c1ccccc1)c1ccc(O)cc1O [2,4-Dihydroxybenzophenone]
Details | concentration in plasma [ng/mL]
Mouse [3] | 1130

Details | concentration in plasma [ng/mL]
Rat [4], 0.5 h | 142
Rat [4], 5 h | 65.6
Rat [5], 0.5 h | 669
Rat [5], 12 h | 198
Rat [6], 3 h | 67.4
Rat [6], 10 min | 58.3

C=CCc1ccc(OC)c(OC)c1 [Methyleugenol]
Details | concentration in plasma [ng/mL]
Rat [7], 2 min | 43100
Rat [7], 6 h | 68
Rat [9], 0.5 h | 44.9
Rat [9], 4 h | 12.7
Rat [10], 5 h | 5.58
Rat [10], 20 min | 146

Details | concentration in plasma [ng/mL]
Rat [8] | 246

O=S(=O)([O-])C(F)(F)C(F)(F)C(F)(F)C(F)(F)C(F)(F)C(F)(F)F.[K+] [Perfluorohexane-1-sulphonic acid – potassium salt]
Details | concentration in brain [ng/g] | concentration in kidney [ng/g] | concentration in liver [ng/g]
Rat [11] | – | – | 78000
Rat [12] | 1090 | – | –
Rat [13] | 1340 | – | –
Rat [14] | – | 6720 | –
Rat [15] | – | 43700 | –
Rat [16] | – | 36400 | –
Rat [18] | – | – | 75600

Rat [17]
Details | concentration in plasma [ng/mL]
1 h | 23200
24 h | 28900
864 h | 9040

CCC1(c2ccccc2)C(=O)NCNC1=O [Primidone]
Details | concentration in plasma [ng/mL]
Rat [19] | 40300

c1ccncc1 [Pyridine]
concentration in plasma [ng/mL]
Details | 0.5 h | 6 h | 8 h
Rat [20] | 15300 | 15100 | –
Rat [23] | 3400 | – | 874

Details | concentration in plasma [ng/mL]
Rat [21] | 8970
Rat [22] | 2510

CC(C)[C@]12CC(=O)[C@H](C)[C@H]1C2 [alpha-Thujone]
Details | concentration in brain [ng/g] | concentration in plasma [ng/mL]
Rat [24] | 19.8 | –
Rat [25] | – | 433
Rat [26] | 3920 | –
Rat [27] | – | 192
Rat [28] | 615 | –
Rat [29] | – | 23.1
Rat [30] | – | 233
Rat [31] | – | 872
